Screening results deposited in PubChem BioAssay by Broad Institute.
The list is not random: actives were taken first. Their share in the collection is about 1.3%.
S100A4 MyoIIA: blocks human S100A4 binding to myosin IIA peptide; S100A4/TAMRA-MyoIIA peptide fluorescence polarization; AID 652163; 360,000 compounds, 0.14% hits; inhibition, % at 10.7 µM;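 active = mean inhibition of at least 70% across replicates, with every replicate also reaching that level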
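Test system – S100A4 monomer (human) · Compound – single-point compound testing · Schedule – 5 min incubation before reading · Probe or stimulus – TAMRA-labelled myosin IIA heavy-chain peptide probe, 5 nM · Benchmarks – neutral control DMSO, positive control TFP · Medium – Calcium-containing HEPES buffer, pH 7.2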
MLL AF4-AF9 inh: MLL-AF4/AF9 protein interaction inhibition; inhibition, % at 10 µM; AlphaScreen, biotin-AF4 peptide binding to FLAG-AF9; AID 651704; P42568; 350,000 compounds, 0.47% hits;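 active = every replicate reaching a set inhibition limit, whatever the replicate mean, cut at about 25% in these data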;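 also: 0% = plate neutral control median and 100% = total signal loss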
XiGFP reactiv: activators of X-chromosome reactivation in mouse fibroblasts; XiGFP mouse fibroblasts, % GFP-positive cells imaging, 3 d; cells co-treated with 5-aza-dC sensitizer; scaled so ellipticine positive control = 100%; 360,000 compounds, 0.055% hits; activation, % at 7.58 µM;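 active = mean normalized replicate activation at least 10% and every replicate at or above 10%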;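 also: 0% = median of on-plate neutral control wells and 100% = ellipticine 6 µM median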
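assay system = SV40-immortalized XiGFP fibroblast cells, line 68-5-11 | buffer or medium = DMEM plus 5-aza-dC sensitizer | doses = single-point pinned compound dosing | times = 3-day compound exposure, then 15 min fixation at room temperature | benchmarks = positive control ellipticine, 6 µM final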
RAD54 inh: blocks human RAD54 Holliday junction branch migration. FAM/BHQ fluorescence. Q92698. 360,000 compounds, 0.14% hits. inhibition, % at 10.4 µM. AID 602329;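 active = mean normalized replicate activity at least 40 and at least half of replicates scoring 40 or more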;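 also: 0% = median of neutral control wells and 100% = median of positive control wells; inhibitors cause a drop in the FAM fluorescence signal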
Target sequence (Q92698 whole entry, looked up): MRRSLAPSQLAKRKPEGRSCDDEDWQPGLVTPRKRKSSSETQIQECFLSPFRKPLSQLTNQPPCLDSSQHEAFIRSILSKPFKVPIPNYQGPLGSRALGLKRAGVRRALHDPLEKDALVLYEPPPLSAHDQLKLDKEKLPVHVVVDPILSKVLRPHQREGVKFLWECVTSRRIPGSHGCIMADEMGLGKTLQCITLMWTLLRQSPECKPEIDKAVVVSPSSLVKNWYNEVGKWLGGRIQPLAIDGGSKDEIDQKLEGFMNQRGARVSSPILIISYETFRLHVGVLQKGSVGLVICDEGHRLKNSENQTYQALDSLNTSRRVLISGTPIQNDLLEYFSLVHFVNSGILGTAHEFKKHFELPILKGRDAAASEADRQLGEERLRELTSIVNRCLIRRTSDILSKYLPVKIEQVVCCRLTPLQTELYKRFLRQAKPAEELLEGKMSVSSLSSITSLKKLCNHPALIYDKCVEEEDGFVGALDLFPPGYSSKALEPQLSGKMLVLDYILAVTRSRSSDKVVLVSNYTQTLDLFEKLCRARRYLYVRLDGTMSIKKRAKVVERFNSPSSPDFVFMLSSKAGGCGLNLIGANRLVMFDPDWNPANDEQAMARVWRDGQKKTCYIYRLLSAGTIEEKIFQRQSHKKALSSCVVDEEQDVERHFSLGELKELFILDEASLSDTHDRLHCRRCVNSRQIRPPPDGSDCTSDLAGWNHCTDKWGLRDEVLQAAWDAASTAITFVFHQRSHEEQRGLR
RAD52 anneal inh: blocks human RAD52 DNA annealing; recombinant RAD52 DNA annealing, FRET fluorescence; 360,000 compounds, 0.46% hits; P43351; inhibition, % at 18.7 µM;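 active = every replicate showing at least 50% inhibition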
CASP6 VEID inh: inhibitors of human caspase-6; purified caspase-6, Z-VEID-R110 cleavage fluorescence; inhibition, % at 12.5 µM; AID 686996; 350,000 compounds, 0.53% hits; P55212;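 active = mean inhibition across replicates at least about 35%, with every replicate also reaching that limit, limit read from the data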;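 also: 0% = median of neutral control wells and 100% = no fluorescence left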
Starred values were filed as active, the others as inactive; ? = inconclusive; · = no result given.

SMILES | S100A4 MyoIIA | MLL AF4-AF9 inh | XiGFP reactiv | RAD54 inh | RAD52 anneal inh | CASP6 VEID inh
O=C(C[C@@H]1C[C@@H]2c3cc(NC(=O)CC4CC4)ccc3O[C@@H]2[C@H](CO)O1)NCc1ccccn1 | 2 | -3 | 0 | -4 | -18 | ·
CN(C)CC(=O)NC[C@H]1N[C@@H](CO)[C@H]1c1ccc(-c2cccc(C#N)c2)cc1 | 12 | 5 | 1 | 3 | 51* | -3
COc1ccc2c3c([nH]c2c1)[C@@H](CO)NCC31CCN(C(=O)Nc2ccccc2F)CC1 | · | 10 | 0 | · | 68* | ·
CO[C@H]1CN(C)C(=O)c2cc(NC(=O)Nc3ccc(Cl)c(Cl)c3)ccc2OC[C@@H](C)NC[C@H]1C | · | · | 0 | 31 | 52* | ·
Nc1c(/C=C2/C=CC(=O)C(O)=C2)c(=O)nc2sc(CC(=O)N3CCCC3)nn12 | -2 | -2 | 0 | -16 | -187 | 48*
C[C@@H]1CN([C@@H](C)CO)C(=O)c2cc(NS(=O)(=O)c3cn(C)cn3)ccc2O[C@@H](C)CCCCO[C@H]1CN(C)C(=O)Cc1ccccc1 | 1 | 0 | -1 | 3 | -3 | -1
Cc1noc(C)c1NC(=O)N(C)C[C@@H]1Oc2c(NC(=O)CCCCCC(=O)Nc3ccccc3N)cccc2C(=O)N([C@@H](C)CO)C[C@@H]1C | 24 | -2 | -1 | · | 0 | ·
COc1ccccc1N1CCN(Cc2cc(Br)c(O)c3ncccc23)CC1 | 4 | 27* | 0 | 3 | -10 | 5
O=C1C(Cl)=C(NCCc2ccccc2)C(=O)c2ccccc21 | 4 | -5 | 1 | 5 | 1 | 44*
COCC(=O)N1CC2(C1)[C@@H](c1ccccc1)[C@@H](CO)N2Cc1ccccc1OC | 3 | 1 | 0 | · | -5 | -1
ON(CCc1ccncc1)Cc1ccccc1 | 72* | -1 | 0 | -3 | -160 | -6
COc1cc(Br)cc(CN2CCN(C/C=C/c3ccccc3)CC2)c1O | -3 | 8 | · | 0 | 3 | 38*
COc1ccccc1N1CCN(/N=C/c2cc([N+](=O)[O-])ccc2Cl)CC1 | 1 | ? | 0 | · | -4 | -2
COc1ccc(CN2CCCCCC2)cc1 | 0 | -3 | 0 | -1 | -14 | -5
COc1ccc(CN(C)C[C@H]2OCCCC[C@@H](C)Oc3ccc(NC(=O)CCCN(C)C)cc3C(=O)N([C@@H](C)CO)C[C@H]2C)cc1 | -17 | 7 | 0 | -4 | 1 | 2
CC(C)NC(=O)N(C)C[C@H]1Oc2ccc(NS(=O)(=O)c3ccccc3)cc2C(=O)N([C@@H](C)CO)C[C@@H]1C | -14 | 2 | 0 | 10 | 19 | 1
CC(C)Sc1nc2c(cnn2-c2ccccc2)c(=O)[nH]1 | -4 | 36* | 0 | 0 | -9 | -2
O=C(CSc1n[nH]c(-c2ccco2)n1)Nc1ccccc1F | -4 | -3 | 0 | -4 | 1 | 46*
COc1ccccc1S(=O)(=O)N[C@H]1CC[C@H](CC(=O)N2CCN(C)CC2)O[C@@H]1CO | 128* | -4 | -1 | -3 | 2 | -6
COc1ccccc1CNC(=O)COC(=O)c1ccc([N+](=O)[O-])o1 | 5 | -1 | 0 | 5 | -15 | 35*
COc1ccc(CC(=O)N2CCOCC2)cc1 | · | · | · | -13 | · | ·
Cc1ncc(CO)c(/C=N/NC(=O)c2ccc(O)cc2)c1O | · | · | 0 | 6 | · | ·
COc1ccc(NC(=O)N(C)C[C@H]2Oc3ccc(NS(=O)(=O)c4c(C)noc4C)cc3C(=O)N([C@@H](C)CO)C[C@@H]2C)cc1 | -7 | -2 | 0 | 11 | -4 | -2
CC(NC(=O)CN1c2cccc3cccc(c23)S1(=O)=O)c1ccccc1 (stereo not given) | 12 | 2 | 0 | 4 | -22 | 8
CCC(=O)N(CC)C1=C(O)c2ccccc2C(=O)C1=O | -6 | 13 | · | · | -9 | 40*
O=C(C[n+]1cc(-c2ccc(F)cc2)n2c1CCC2)Nc1nc(-c2ccccc2)cs1 | · | · | 0 | 5 | · | ·
Cc1noc(C)c1NC(=O)Nc1ccc2c(c1)C(=O)N([C@H](C)CO)C[C@@H](C)[C@H](CN(C)C(=O)c1ccccc1)OCCCC[C@H](C)O2 | 50 | -4 | 0 | -4 | 7 | 2
COc1ccc(NC(=O)N(C)C[C@@H]2Oc3cc(C#CCC(C)C)ccc3S(=O)(=O)N([C@@H](C)CO)C[C@@H]2C)cc1 | -7 | 6 | 1 | 8 | 16 | -1
COc1ccc2c3c([nH]c2c1)[C@H](CO)N(C(=O)CN(C)C)CC31CCN(Cc2ccccc2)CC1 | · | 6 | 0 | · | · | ·
